Here are results for six compounds from ChEMBL document CHEMBL1641558, “A novel series of potent and selective EP(4) receptor ligands: facile modulation of agonism and antagonism” (Bioorg Med Chem Lett, 2011).

SMILES strings stand for the structures. The source made the active and inactive calls. No cut-off for these calls is given here. Bounds are passed on as bounds.

For data set [1], the target named is T1, Prostaglandin E2 receptor EP4 subtype (Homo sapiens, UniProt P35408). Kind of data set: Displacement of [3H]PGE2 from human prostanoid EP4 receptor expressed in HEK293-EBNA cells after 60 mins by scintillation counting. In kind it is cell-based.
For data set [2], the target named is T1, Prostaglandin E2 receptor EP4 subtype. The data set can be described thus: Antagonist activity at human prostanoid EP4 receptor expressed in HEK293 cells assessed as inhibition of PGE2-induced cAMP accumulation by scintillation proximity assay. It counts as functional, cell-based. The method, boiled down:
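HEK293 cells expressing EP4 receptors. Antagonism is read as inhibition of PGE2-evoked rise in intracellular cAMP, reported as IC50. Agonism is read as cAMP elevation in the same cells without PGE2, reported as EC50.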

For data set [3], the species on record is Homo sapiens. The data set can be described thus: Selectivity ratio of Ki for human prostanoid EP2 receptor to Ki for human prostanoid EP4.
The species named for data set [4] is Homo sapiens. The data set can be described thus: Selectivity ratio of Ki for human prostanoid DP receptor to Ki for human prostanoid EP4.
For data set [5], the species on record is Homo sapiens. The data set can be described thus: Selectivity ratio of Ki for human prostanoid EP1 receptor to Ki for human prostanoid EP4.
The species named for data set [6] is Homo sapiens. The data set can be described thus: Selectivity ratio of Ki for human prostanoid EP3 receptor to Ki for human prostanoid EP4.
The species named for data set [7] is Homo sapiens. Kind of data set: Selectivity ratio of Ki for human prostanoid FP receptor to Ki for human prostanoid EP4.
The species entered for data set [8] is Homo sapiens. Kind of data set: Selectivity ratio of Ki for human prostanoid IP receptor to Ki for human prostanoid EP4.
Data set [9] is filed under the species Homo sapiens. Kind of data set: Selectivity ratio of Ki for human prostanoid TP receptor to Ki for human prostanoid EP4.
Data set [10] in a line: Half life in rat at 20 mg/kg, po and 5 mg/kg, iv. In kind it is ADME, organism-based. The following applies: in vivo. The method, boiled down:
(§1)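 Rat pharmacokinetics with potassium salts, given 20 mg/kg orally in 0.5% methocel and 5 mg/kg intravenously in 60% PEG 200. Half-life, oral bioavailability and clearance derived from these dosings.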

A short description of data set [11]: Bioavailability in rat at 20 mg/kg, po and 5 mg/kg, iv. In kind it is ADME, organism-based. The following applies: in vivo. The method, boiled down:
as §1

Data set [12] can be described thus: Clearance in rat at 20 mg/kg, po and 5 mg/kg, iv. It counts as ADME, organism-based. The note with it: in vivo. In outline:
as §1

Data set [13] addresses T1, Prostaglandin E2 receptor EP4 subtype. Kind of data set: Agonist activity at human prostanoid EP4 receptor expressed in HEK293 cells assessed as cAMP accumulation by scintillation proximity assay.
Data set [14] is described as follows: Drug excretion in rat bile assessed as total radioactivity after 24 hrs. It counts as ADME. The note with it: in vivo.
In data set [15] the test system is Hepatocyte. The data set can be described thus: Oxidative metabolism in rat hepatocytes assessed as protein covalent binding per mg of protein after 2 hrs. It counts as ADME, cell-based.
The subject of data set [16] is Hepatocyte. Kind of data set: Oxidative metabolism in human hepatocytes assessed as protein covalent binding per mg of protein after 2 hrs. It counts as ADME, cell-based.
Data set [17] is filed under the species Rattus norvegicus. The data set can be described thus: covalent protein labeling in rat assessed per mg of protein. In kind it is ADME, organism-based. The following applies: in vivo.
A short description of data set [18]: Metabolic stability in rat hepatocytes assessed as parent compound remaining after 2 hrs. In kind it is ADME, cell-based, Hepatocyte. The following applies: read-out: Stability. The method, boiled down:
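Incubation with rat hepatocytes for 2 h. The mixture is analysed by LC/MS for percent parent remaining and metabolite identity.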

Data set [19] concerns Rattus norvegicus. Kind of data set: Antiinflammatory activity in rat assessed as inhibition of complete Freund's adjuvant-induced paw swelling administered daily once 9 days after adjuvant challenge measured on day 18. In kind it is functional, organism-based. In outline:
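Adjuvant arthritis in rats: complete Freund's adjuvant injected into the left hind paw on day 0. Dosing once daily for 9 days, starting on day 9. Secondary paw volume measured on day 18. Percent inhibition is calculated from the difference between each treated group (n = 7/group) and vehicle control; SEM reported.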

Data set [20] relates to Rattus norvegicus. Kind of data set: Analgesic activity against carrageenan-induced mechanical hyperalgesia in rat assessed as paw withdrawal latency at 10 mg/kg. It counts as functional. The method, boiled down: (§2)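 Rats given carrageenan injection into the paw at t = 0 h, test article dosed at t = 2 h. At t = 3 h mechanical pressure is applied to the paw and paw withdrawal latency is recorded. Statistics by one-way ANOVA with Dunnett's test versus vehicle control.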

The species named for data set [21] is Rattus norvegicus. The data set can be described thus: Analgesic activity against carrageenan-induced mechanical hyperalgesia in rat assessed as paw withdrawal latency. In kind it is functional, organism-based. The method, boiled down:
as §2

For data set [22], the system named is Rattus norvegicus. The data set can be described thus: Antiinflammatory activity in rat assessed as inhibition of complete Freund's adjuvant-induced paw swelling at 0.6 mg/kg administered daily once 9 days after adjuvant challenge measured on day 18.

T1 sequence (P35408 whole entry): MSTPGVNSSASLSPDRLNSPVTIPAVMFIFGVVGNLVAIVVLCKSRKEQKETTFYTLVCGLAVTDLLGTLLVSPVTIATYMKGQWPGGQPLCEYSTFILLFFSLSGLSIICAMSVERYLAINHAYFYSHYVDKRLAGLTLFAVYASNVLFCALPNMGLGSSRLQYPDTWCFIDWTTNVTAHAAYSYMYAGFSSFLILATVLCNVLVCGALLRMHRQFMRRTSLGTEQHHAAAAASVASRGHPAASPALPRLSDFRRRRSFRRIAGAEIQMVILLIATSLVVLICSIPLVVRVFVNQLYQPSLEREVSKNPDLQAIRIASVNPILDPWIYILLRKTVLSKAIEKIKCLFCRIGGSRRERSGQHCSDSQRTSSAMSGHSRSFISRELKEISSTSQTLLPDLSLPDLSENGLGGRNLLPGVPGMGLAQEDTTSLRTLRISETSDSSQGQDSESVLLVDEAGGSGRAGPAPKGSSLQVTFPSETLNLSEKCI

For `C[C@H](NC(=O)c1cccc2c1N(Cc1cccc(Cl)c1)CC2)c1ccc(C(=O)O)cc1`, in [1], affinity was put at a Ki of 0.44 nM. For the same compound, in [2], the IC50 was more than 10000 nM. Also, the Ratio Ki in the data set filed under Homo sapiens [3] was 595; in the data set filed under Homo sapiens [4], more than 1000; in the data set filed under Homo sapiens [5], more than 1000; in the data set filed under Homo sapiens [6], more than 1000; in the data set filed under Homo sapiens [7], more than 1000; in the data set filed under Homo sapiens [8] it was more than 1000. Besides, in the data set filed under Homo sapiens [9], the Ratio Ki is more than 1000. Also, in [10], the half-life was 4.4 h. Further, the bioavailability in data set [11] is 65%. In addition, in [12], the clearance came out at 26 mL/min/kg. Moreover, the EC50 in data set [13] is 0.82 nM.
Regarding `[3H]c1cc2c(c(C(=O)N[C@@H](C)c3ccc(C(=O)O)cc3)c1)N(Cc1ccc(C(F)(F)F)cc1)CC2`, the Activity is 86% in data set [14], 56 pmolequiv/mg in the data set with Hepatocyte [15], 28 pmolequiv/mg in the data set with Hepatocyte [16] and 5 pmol in the data set listed under Rattus norvegicus [17].
Take `C[C@H](NC(=O)c1cccc2c1N(Cc1cccc(C(F)(F)F)c1)CC2)c1ccc(C(=O)O)cc1`: the Ki in data set [1] turned out to be 0.4 nM. Besides, the IC50 in data set [2] was more than 10000 nM. Moreover, the Ratio Ki in the data set filed under Homo sapiens [3], in the data set listed under Homo sapiens [4], in the data set listed under Homo sapiens [5], in the data set listed under Homo sapiens [6], in the data set listed under Homo sapiens [7] and in the data set listed under Homo sapiens [8] was more than 1000 in each case. Moreover, the Ratio Ki in the data set filed under Homo sapiens [9] is more than 1000. Moreover, in data set [13], the EC50 stood at 0.2 nM.
Compound `C[C@H](NC(=O)c1cccc2c1N(Cc1cc(Br)cc(Br)c1)CC2)c1ccc(C(=O)O)cc1` displayed an inhibition constant (Ki) in [1] of 0.33 nM. The IC50 in data set [2] was more than 10000 nM. The Ratio Ki in the data set listed under Homo sapiens [3] was 151; in the data set listed under Homo sapiens [4], 209; in the data set listed under Homo sapiens [5], more than 1000; in the data set listed under Homo sapiens [6] it was more than 1000; in the data set listed under Homo sapiens [7], more than 1000; in the data set filed under Homo sapiens [8], more than 1000. In addition, in the data set listed under Homo sapiens [9], the Ratio Ki is more than 1000. The EC50 in data set [13] was 0.36 nM.
`C[C@H](NC(=O)c1cccc2c1N(Cc1ccc(Cl)cc1)CC2)c1ccc(C(=O)O)cc1`: the affinity in data set [1] corresponds to a Ki of 0.44 nM. For the same compound, in [2], the IC50 was determined as 0.92 nM. The Ratio Ki in the data set filed under Homo sapiens [3], in the data set filed under Homo sapiens [4], in the data set listed under Homo sapiens [5], in the data set listed under Homo sapiens [6], in the data set filed under Homo sapiens [7] and in the data set filed under Homo sapiens [8] was more than 1000 throughout. Besides, the Ratio Ki in the data set filed under Homo sapiens [9] is more than 1000. Further, in [10], the half-life was 4.7 h. In addition, the bioavailability in [11] turned out to be 102%. The compound also had a clearance in [12] of 9 mL/min/kg.
`C[C@H](NC(=O)c1cccc2c1N(Cc1ccc(C(F)(F)F)cc1)CC2)c1ccc(C(=O)O)cc1`: in data set [18], the remaining at 2 h came out at 36%. The inhibition constant (Ki) in data set [1] was determined as 0.37 nM. In addition, the IC50 in data set [2] is 2.1 nM. Also, the Ratio Ki in the data set filed under Homo sapiens [3], in the data set filed under Homo sapiens [4], in the data set filed under Homo sapiens [5], in the data set listed under Homo sapiens [6], in the data set filed under Homo sapiens [7] and in the data set filed under Homo sapiens [8] was more than 1000 each time. For the same compound, the Ratio Ki in the data set filed under Homo sapiens [9] was more than 1000. For the same compound, the half-life in data set [10] is 4.1 h. Also, in data set [11], the bioavailability is 48%. Moreover, the clearance in data set [12] is 11 mL/min/kg. For the same compound, the inhibition entry with Rattus norvegicus [19] is “Dose-dependent effect”. Besides, the Activity in the data set with Rattus norvegicus [20] was 64%; in the data set filed under Rattus norvegicus [21], “Dose-dependent effect”. Besides, the inhibition entry in the data set with Rattus norvegicus [22] is “Active”.
